The test system of test [1] is Mycobacterium tuberculosis. Nature of the test: Inhibition of wild-type Mycobacterium tuberculosis partial length PKNB (M1 to G279 residues) expressed in HEK293 cells assessed as residual activity at 1000 nM after 30 mins by Kinomescan method relative to control. Format: cell-based. The method in brief:
(§1)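 Single-point screen at a fixed 1 µM, run within a 456-kinase DiscoveRx KINOMEscan panel. Each kinase's read-out is Percent Control, i.e. signal relative to a control without compound. Hits were scored by a Percent Control < 35 cut-off, and an S(35) selectivity score was calculated across the non-mutant kinases.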

Test [2] concerns the target Calcium/calmodulin-dependent protein kinase type IV (Homo sapiens) (UniProt Q16566). Kind of test: Inhibition of wild-type human partial length CAMK4 (A22 to A322 residues) expressed in Escherichia coli BL21 assessed as residual activity at 1000 nM after 30 mins by Kinomescan method relative to control.
Test [3] deals with ALK tyrosine kinase receptor (Homo sapiens) (UniProt Q9UM73). Kind of test: Inhibition of wild-type human partial length ALK (I1088 to E1409 residues) expressed in HEK293 cells assessed as residual activity at 1000 nM after 30 mins by Kinomescan method relative to control. Format: cell-based.
The target of test [4] is Serine/threonine-protein kinase BRSK2 (Homo sapiens) (UniProt Q8IWQ3). Nature of the test: Inhibition of wild-type human full length BRSK2 (M1 to L674 residues) expressed in Escherichia coli BL21 assessed as residual activity at 1000 nM after 30 mins by Kinomescan method relative to control. The method in brief: as §1
Serine/threonine-protein kinase BRSK2 (Homo sapiens), sequence (Q8IWQ3 whole entry, the tested form may be a part): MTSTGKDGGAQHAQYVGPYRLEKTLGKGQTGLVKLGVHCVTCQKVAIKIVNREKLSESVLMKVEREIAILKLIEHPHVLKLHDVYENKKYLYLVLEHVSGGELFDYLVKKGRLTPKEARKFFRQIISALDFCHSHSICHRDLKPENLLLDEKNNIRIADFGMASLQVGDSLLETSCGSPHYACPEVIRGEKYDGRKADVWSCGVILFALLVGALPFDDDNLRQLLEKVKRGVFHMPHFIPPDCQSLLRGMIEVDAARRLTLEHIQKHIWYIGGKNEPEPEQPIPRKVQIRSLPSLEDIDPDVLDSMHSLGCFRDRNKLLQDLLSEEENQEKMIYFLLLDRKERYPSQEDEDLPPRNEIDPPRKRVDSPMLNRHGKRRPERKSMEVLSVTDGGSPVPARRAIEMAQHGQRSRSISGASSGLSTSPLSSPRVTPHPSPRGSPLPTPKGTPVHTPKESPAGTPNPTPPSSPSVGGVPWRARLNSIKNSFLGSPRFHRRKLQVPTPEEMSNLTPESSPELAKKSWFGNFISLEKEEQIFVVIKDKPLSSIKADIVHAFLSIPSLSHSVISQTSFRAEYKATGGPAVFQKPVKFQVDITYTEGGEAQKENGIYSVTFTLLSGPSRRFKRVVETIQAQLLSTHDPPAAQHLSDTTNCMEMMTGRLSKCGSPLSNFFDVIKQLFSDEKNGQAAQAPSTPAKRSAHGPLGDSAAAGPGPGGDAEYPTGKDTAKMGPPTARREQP
Test [5] addresses Serine/threonine-protein kinase 32B (Homo sapiens) (UniProt Q9NY57). Kind of test: Inhibition of wild-type human full length YANK2 (M1 to S414 residues) expressed in Escherichia coli BL21 assessed as residual activity at 1000 nM after 30 mins by Kinomescan method relative to control.
Test [6] deals with Phosphatidylinositol 4,5-bisphosphate 3-kinase catalytic subunit alpha isoform (Homo sapiens), P42336 [H1047Y]. Nature of the test: Inhibition of human partial length PIK3CA H1047Y mutant (R108 to N1068 residues) expressed in HEK293 cells assessed as residual activity at 1000 nM after 30 mins by Kinomescan method relative to control. The format is cell-based. In short, it runs like this:
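KINOMEscan binding panel of 456 kinases, with the test compound at a single concentration of 1 µM. Read-out is Percent Control.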

Test [7] addresses Tyrosine-protein kinase JAK3 (Homo sapiens) (UniProt P52333). Nature of the test: Inhibition of wild-type human partial length JAK3 JH1 catalytic domain (I781 to S1124 residues) expressed in HEK293 cells assessed as residual activity at 1000 nM after 30 mins by Kinomescan method relative to control. The format is cell-based.
The target of test [8] is Interleukin-1 receptor-associated kinase 1 (Homo sapiens) (UniProt P51617). Kind of test: Inhibition of wild-type human partial length IRAK1 (R194 to S712 residues) expressed in HEK293 cells assessed as residual activity at 1000 nM after 30 mins by Kinomescan method relative to control. Format: cell-based.
Interleukin-1 receptor-associated kinase 1 (Homo sapiens), sequence (P51617 whole entry, looked up, the tested form may be a part): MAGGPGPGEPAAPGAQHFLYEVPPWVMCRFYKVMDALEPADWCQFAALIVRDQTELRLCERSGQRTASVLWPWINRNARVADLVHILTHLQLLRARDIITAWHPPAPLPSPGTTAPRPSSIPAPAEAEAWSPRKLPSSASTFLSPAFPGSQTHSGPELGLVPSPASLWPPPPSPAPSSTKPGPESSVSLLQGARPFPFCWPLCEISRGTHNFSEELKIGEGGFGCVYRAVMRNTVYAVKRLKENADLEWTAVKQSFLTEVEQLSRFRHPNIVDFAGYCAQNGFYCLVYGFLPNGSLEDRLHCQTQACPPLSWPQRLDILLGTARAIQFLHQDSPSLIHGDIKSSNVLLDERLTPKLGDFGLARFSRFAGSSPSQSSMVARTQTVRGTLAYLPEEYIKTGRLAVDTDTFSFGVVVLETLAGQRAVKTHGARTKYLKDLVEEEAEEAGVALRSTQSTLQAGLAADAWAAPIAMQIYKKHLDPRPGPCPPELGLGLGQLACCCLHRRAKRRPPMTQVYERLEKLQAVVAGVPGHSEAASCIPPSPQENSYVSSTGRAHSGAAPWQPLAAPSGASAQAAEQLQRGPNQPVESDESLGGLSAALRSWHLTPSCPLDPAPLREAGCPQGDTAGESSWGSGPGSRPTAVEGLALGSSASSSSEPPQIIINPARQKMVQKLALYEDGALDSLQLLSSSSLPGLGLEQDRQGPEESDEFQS
The target of test [9] is Mitogen-activated protein kinase 13 (Homo sapiens) (UniProt O15264). Kind of test: Inhibition of wild-type human full length p38-delta (M1 to L365 residues) expressed in Escherichia coli BL21 assessed as residual activity at 1000 nM after 30 mins by Kinomescan method relative to control.
Mitogen-activated protein kinase 13 (Homo sapiens), sequence (O15264 whole entry, the tested form may be a part): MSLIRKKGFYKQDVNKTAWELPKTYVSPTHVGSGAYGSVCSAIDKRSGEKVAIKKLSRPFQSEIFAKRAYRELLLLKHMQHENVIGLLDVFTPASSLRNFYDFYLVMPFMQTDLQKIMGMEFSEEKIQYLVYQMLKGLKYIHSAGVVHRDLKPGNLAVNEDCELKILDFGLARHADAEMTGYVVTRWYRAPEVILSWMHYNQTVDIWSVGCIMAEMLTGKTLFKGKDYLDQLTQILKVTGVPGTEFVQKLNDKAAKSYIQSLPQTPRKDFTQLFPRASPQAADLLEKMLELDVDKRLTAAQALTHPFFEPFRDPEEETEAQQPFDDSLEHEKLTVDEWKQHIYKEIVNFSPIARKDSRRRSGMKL
For test [10], the target named is Serine/threonine-protein kinase N2 (Homo sapiens) (UniProt Q16513). Kind of test: Inhibition of wild-type human partial length PKN2 (E634 to C984 residues) expressed in Escherichia coli BL21 assessed as residual activity at 1000 nM after 30 mins by Kinomescan method relative to control.
Test [11] has as its target Testis-specific serine/threonine-protein kinase 1 (Homo sapiens) (UniProt Q9BXA7). Nature of the test: Inhibition of wild-type human full length TSSK1B (M1 to Q367 residues) expressed in Escherichia coli BL21 assessed as residual activity at 1000 nM after 30 mins by Kinomescan method relative to control.
The target in test [12] is Leucine-rich repeat serine/threonine-protein kinase 2 (Homo sapiens) (UniProt Q5S007). Nature of the test: Inhibition of wild-type human partial length LRRK2 (H970 to E2527 residues) expressed in HEK293 cells assessed as residual activity at 1000 nM after 30 mins by Kinomescan method relative to control. The format is cell-based.
Test [13] relates to Tyrosine-protein kinase ABL1 (Homo sapiens), P00519 [F317L]. Kind of test: Inhibition of human phosphorylated ABL1 F317L mutant (S229 to K512 residues) expressed in HEK293 cells assessed as residual activity at 1000 nM after 30 mins by Kinomescan method relative to control. The format is cell-based. The method in brief:
as §1

Test [14] concerns the target TGF-beta receptor type-1 (Homo sapiens) (UniProt P36897). Nature of the test: Inhibition of wild-type human partial length TGFBR1 (D179 to M503 residues) expressed in Escherichia coli BL21 assessed as residual activity at 1000 nM after 30 mins by Kinomescan method relative to control.
For test [15], the target named is Phosphatidylinositol 5-phosphate 4-kinase type-2 gamma (Homo sapiens) (UniProt Q8TBX8). Nature of the test: Inhibition of wild-type human partial length PIP5K2C (M1 to A421 residues) expressed in HEK293 cells assessed as residual activity at 1000 nM after 30 mins by Kinomescan method relative to control. Format: cell-based.
Test [16] deals with Serine/threonine-protein kinase 17A (Homo sapiens) (UniProt Q9UEE5). Nature of the test: Inhibition of wild-type human partial length DRAK1 (R32 to E363 residues) expressed in Escherichia coli BL21 assessed as residual activity at 1000 nM after 30 mins by Kinomescan method relative to control.
Test [17] deals with Myotonin-protein kinase (Homo sapiens) (UniProt Q09013). Nature of the test: Inhibition of wild-type human partial length DMPK (V47 to V415 residues) expressed in Escherichia coli BL21 assessed as residual activity at 1000 nM after 30 mins by Kinomescan method relative to control.
Test [18] concerns the target Activated CDC42 kinase 1 (Homo sapiens) (UniProt Q07912). Kind of test: Inhibition of wild-type human partial length TNK2 (S159 to D474 residues) expressed in Escherichia coli BL21 assessed as residual activity at 1000 nM after 30 mins by Kinomescan method relative to control.
In test [19] the test system is Tyrosine-protein kinase ABL1 (Homo sapiens), P00519 [H396P]. Kind of test: Inhibition of human phosphorylated ABL1 H396P mutant (S229 to K512 residues) expressed in HEK293 cells assessed as residual activity at 1000 nM after 30 mins by Kinomescan method relative to control. The format is cell-based. In short, it runs like this:
as §1

In test [20] the target is Calcium/calmodulin-dependent protein kinase type 1B (Homo sapiens) (UniProt Q6P2M8). Kind of test: Inhibition of wild-type human partial length CAMK1B (W9 to A311 residues) expressed in HEK293 cells assessed as residual activity at 1000 nM after 30 mins by Kinomescan method relative to control. Format: cell-based.
Calcium/calmodulin-dependent protein kinase type 1B (Homo sapiens), sequence (Q6P2M8 whole entry, the tested form may be a part): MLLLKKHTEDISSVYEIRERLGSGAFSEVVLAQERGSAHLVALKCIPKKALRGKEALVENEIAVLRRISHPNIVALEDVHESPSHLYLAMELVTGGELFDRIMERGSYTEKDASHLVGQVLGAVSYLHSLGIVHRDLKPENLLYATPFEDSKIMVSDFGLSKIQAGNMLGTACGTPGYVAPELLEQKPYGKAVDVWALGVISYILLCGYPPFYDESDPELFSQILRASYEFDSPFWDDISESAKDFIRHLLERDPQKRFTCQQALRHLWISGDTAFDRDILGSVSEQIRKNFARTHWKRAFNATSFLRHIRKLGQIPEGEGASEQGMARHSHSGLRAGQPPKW
The target of test [21] is Inhibitor of nuclear factor kappa-B kinase subunit alpha (Homo sapiens) (UniProt O15111). Kind of test: Inhibition of wild-type human full length IKK-alpha (M1 to E745 residues) expressed in HEK293 cells assessed as residual activity at 1000 nM after 30 mins by Kinomescan method relative to control. The format is cell-based. The method in brief:
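Single-concentration screen at 1 µM across a 456-kinase KINOMEscan panel. The read-out is Percent Control for each kinase.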

TGF-beta receptor type-1 (Homo sapiens), sequence (P36897 whole entry, the tested form may be a part): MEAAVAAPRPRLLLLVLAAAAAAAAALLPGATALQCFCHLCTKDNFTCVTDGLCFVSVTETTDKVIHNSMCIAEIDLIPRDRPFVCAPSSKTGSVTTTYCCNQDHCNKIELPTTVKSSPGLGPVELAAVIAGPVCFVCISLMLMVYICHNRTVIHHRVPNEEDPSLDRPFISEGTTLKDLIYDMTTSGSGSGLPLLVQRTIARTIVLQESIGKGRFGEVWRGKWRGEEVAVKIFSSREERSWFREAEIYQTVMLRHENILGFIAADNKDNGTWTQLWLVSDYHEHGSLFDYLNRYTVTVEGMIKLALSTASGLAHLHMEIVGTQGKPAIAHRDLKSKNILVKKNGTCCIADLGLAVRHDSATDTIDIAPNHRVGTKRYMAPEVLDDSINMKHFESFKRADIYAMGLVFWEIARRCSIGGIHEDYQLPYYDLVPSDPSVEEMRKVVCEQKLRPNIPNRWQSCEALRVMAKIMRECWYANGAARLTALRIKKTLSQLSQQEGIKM
Testis-specific serine/threonine-protein kinase 1 (Homo sapiens), sequence (Q9BXA7 whole entry, the tested form may be a part): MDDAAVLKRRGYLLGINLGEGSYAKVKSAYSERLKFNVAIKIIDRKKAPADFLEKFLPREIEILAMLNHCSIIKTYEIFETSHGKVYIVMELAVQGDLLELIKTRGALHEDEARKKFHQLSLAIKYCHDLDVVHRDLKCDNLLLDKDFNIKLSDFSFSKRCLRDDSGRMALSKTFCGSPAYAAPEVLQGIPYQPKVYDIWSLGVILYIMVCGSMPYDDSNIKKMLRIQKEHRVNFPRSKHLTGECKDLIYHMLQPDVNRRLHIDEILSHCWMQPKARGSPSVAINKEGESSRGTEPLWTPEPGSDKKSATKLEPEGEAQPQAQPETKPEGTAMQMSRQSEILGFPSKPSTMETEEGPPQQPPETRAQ
Inhibitor of nuclear factor kappa-B kinase subunit alpha (Homo sapiens), sequence (O15111 whole entry, the tested form may be a part): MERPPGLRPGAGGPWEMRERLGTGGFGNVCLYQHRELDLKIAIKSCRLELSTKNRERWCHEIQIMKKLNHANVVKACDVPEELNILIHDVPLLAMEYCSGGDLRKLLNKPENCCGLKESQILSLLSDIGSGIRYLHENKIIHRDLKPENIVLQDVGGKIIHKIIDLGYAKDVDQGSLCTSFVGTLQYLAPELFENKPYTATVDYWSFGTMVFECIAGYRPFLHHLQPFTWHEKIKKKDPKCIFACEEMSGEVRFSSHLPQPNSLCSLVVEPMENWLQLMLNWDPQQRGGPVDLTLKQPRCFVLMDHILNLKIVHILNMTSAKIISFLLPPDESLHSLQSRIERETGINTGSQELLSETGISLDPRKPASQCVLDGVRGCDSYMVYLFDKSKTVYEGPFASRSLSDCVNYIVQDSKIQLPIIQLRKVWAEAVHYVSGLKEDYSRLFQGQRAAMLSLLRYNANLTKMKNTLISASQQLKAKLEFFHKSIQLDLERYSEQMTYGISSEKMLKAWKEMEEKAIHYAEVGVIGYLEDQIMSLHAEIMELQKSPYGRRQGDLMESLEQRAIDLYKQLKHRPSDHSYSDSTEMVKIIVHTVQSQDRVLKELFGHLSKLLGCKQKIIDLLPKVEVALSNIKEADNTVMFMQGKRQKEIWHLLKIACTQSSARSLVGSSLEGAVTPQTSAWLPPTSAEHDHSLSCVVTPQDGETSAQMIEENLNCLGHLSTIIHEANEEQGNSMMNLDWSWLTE
Calcium/calmodulin-dependent protein kinase type IV (Homo sapiens), sequence (Q16566 whole entry, the tested form may be a part): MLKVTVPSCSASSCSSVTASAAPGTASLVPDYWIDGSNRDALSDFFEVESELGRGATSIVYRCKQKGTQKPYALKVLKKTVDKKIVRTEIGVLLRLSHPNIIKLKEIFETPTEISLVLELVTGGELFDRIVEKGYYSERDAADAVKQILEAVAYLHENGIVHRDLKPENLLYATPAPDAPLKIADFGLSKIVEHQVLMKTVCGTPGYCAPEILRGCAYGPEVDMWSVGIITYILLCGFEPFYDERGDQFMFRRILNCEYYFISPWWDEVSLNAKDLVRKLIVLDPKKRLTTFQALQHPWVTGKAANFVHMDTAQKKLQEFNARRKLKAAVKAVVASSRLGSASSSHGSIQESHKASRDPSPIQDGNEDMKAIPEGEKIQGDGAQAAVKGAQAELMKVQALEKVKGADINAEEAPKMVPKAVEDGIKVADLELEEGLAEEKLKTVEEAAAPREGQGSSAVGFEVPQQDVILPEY
Serine/threonine-protein kinase 32B (Homo sapiens), sequence (Q9NY57 whole entry, the tested form may be a part, canonical isoform): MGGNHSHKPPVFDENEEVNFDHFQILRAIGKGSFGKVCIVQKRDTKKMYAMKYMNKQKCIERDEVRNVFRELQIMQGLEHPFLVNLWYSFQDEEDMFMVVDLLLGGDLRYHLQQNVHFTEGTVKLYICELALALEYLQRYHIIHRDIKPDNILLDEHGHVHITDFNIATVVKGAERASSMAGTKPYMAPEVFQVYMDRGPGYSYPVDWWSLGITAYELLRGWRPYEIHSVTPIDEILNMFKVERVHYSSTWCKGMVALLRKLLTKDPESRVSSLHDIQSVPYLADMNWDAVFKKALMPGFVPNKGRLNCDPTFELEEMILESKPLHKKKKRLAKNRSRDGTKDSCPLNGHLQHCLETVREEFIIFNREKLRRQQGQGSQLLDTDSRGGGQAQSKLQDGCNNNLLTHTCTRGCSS

As to `COc1cc(OC)c(Cl)c(N2Cc3cnc(Nc4ccc(F)cc4)nc3N(C3CCN(C(=O)/C=C/CN(C)C)CC3)C2=O)c1Cl`, the Activity in test [1] came out at 100%; in [2], 96%; in test [3], 100%; in [4] it was 99%; in test [5], 83%; in test [6], 100%. Also, the Activity amounted to 98% in [7]; 98% in test [8]; 90% in [9]; 91% in test [10]; 89% in test [11]; 100% in test [12]. Besides, the Activity in test [13] was 64%; in [14] it was 95%; in test [15], 6.3%; in test [16], 96%; in [17], 100%; in test [18] it was 100%. Moreover, the Activity in test [19] came out at 42%; in test [20] it was 100%; in [21], 95%.

The values are drawn from ChEMBL document CHEMBL4043093, “2-Oxo-3, 4-dihydropyrimido[4, 5-d]pyrimidinyl derivatives as new irreversible pan fibroblast growth factor receptor (FGFR) inhibitors” (Eur J Med Chem, 2017).
